Assay results from ChEMBL document CHEMBL1151746, “Antitumor agents 6. Synthesis, structure-activity relationships, and biological evaluation of spiro[imidazolidine-4,3'-thieno[2,3-g]quinoline]-tetraones and spiro[thieno[2,3-g]quinoline-3,5'-[1,2,4]triazinane]-tetraones with potent antiproliferative activity” (J Med Chem, 2008).

Legend:
MT4 = assay: Antiproliferative activity against human MT4 cells after 96 hrs by MTT assay; format: functional, cell-based
In short: (§1)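 Exponentially growing cells in RPMI 1640 with 10% FCS were resuspended at 1 × 10⁵ cells/mL in RPMI containing serial dilutions of compound (DMSO solution at 200 µM, diluted in medium). After 96 h at 37 °C, viability was read by MTT. Growth was taken as % of untreated controls, which grew at least three rounds. IC50 came from linear regression, as the mean of three independent determinations.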

HT-29 = assay: Antiproliferative activity against human HT-29 cells after 96 hrs by MTT assay; format: functional, cell-based
In short: (§2)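 Solid-tumor cells in their specific media with 10% FCS were seeded at 5 × 10⁴ cells/mL and left to adhere 16 h. Serially diluted compound was then added (DMSO solution at 200 µM, diluted in medium). MTT viability was read 4 days later. IC50 came from linear regression against untreated controls, which grew at least three rounds, as the mean of three independent determinations.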

CCRF-CEM = assay: Antiproliferative activity against human CCRF-CEM cells after 96 hrs by MTT assay; format: functional, cell-based; in short: as §1
CCRF-SB = assay: Antiproliferative activity against human CCRF-SB cells after 96 hrs by MTT assay; format: functional, cell-based; in short: as §1
MCF7 = assay: Antiproliferative activity against human MCF7 cells after 96 hrs by MTT assay; format: functional, cell-based; settings: MCF7, 96 h; in short: as §2
HeLa = assay: Antiproliferative activity against human HeLa cells after 96 hrs by MTT assay; format: functional, cell-based; in short: as §2
ACHN = assay: Antiproliferative activity against human ACHN cells after 96 hrs by MTT assay; format: functional, cell-based; in short: as §2
SF-268 = assay: Antiproliferative activity against human SF-268 cells after 96 hrs by MTT assay; format: functional, cell-based; settings: SF-268, 96 h; in short: as §2
XF498 = assay: Antiproliferative activity against human XF498 cells after 96 hrs by MTT assay; format: functional, cell-based; settings: XF498, 96 h; in short: as §2
MRC5 = assay: Antiproliferative activity against human MRC5 cells after 96 hrs by MTT assay; format: cell-based; settings: MRC5, 96 h; in short: as §1
[1] = target: DNA topoisomerase 2-alpha (Homo sapiens) (UniProt P11388); assay: Inhibition of DNA topoisomerase 2-mediated negatively supercoiled pBR322 relaxation
DNA topoisomerase 2-alpha (Homo sapiens), sequence (P11388 whole entry): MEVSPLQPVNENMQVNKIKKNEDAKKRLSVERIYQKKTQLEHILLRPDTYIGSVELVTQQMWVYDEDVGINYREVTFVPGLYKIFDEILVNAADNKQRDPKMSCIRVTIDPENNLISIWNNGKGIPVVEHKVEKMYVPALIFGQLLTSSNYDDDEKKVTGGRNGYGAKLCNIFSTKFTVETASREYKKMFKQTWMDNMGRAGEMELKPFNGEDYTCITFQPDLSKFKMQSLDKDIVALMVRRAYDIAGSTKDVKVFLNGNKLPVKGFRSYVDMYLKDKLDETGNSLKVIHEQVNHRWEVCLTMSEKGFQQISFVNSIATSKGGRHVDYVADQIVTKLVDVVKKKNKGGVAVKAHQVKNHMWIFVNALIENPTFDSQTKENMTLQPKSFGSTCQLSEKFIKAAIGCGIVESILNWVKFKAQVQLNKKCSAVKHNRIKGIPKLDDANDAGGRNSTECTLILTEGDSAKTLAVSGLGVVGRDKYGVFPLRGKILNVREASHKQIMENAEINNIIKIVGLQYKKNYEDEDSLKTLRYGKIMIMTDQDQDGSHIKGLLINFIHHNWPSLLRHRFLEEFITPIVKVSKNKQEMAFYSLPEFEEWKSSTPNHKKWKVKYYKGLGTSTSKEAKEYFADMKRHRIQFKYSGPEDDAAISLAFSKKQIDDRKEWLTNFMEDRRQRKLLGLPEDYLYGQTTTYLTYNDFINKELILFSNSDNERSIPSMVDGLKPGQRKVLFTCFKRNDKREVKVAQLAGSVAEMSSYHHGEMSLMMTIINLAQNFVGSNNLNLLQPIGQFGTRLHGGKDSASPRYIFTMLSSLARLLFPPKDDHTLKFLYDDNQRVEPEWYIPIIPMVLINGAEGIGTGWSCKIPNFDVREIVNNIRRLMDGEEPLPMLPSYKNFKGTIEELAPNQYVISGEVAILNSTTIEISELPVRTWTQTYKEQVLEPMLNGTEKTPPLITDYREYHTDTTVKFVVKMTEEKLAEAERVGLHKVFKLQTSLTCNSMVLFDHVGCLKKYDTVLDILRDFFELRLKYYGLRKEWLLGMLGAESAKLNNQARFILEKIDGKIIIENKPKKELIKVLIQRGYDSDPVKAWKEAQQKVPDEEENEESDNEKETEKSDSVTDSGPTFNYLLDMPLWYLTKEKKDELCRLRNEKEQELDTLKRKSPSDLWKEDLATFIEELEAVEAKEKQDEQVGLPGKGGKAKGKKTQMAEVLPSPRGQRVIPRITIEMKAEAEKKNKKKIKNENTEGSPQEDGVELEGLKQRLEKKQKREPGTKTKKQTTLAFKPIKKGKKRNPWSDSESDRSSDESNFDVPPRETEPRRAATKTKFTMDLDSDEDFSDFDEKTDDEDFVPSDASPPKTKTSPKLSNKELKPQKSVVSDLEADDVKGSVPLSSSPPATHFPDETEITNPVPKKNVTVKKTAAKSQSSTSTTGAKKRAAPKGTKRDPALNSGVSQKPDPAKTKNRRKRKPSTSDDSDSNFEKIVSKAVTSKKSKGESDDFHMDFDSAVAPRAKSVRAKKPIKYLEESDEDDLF

| Compound | IC50 (HT-29; ht-29) [µM] | IC50 (HT-29; Homo sapiens, HT-29, 96 h) [µM] | IC50 (CCRF-CEM) [µM] | IC50 (CCRF-SB) [µM] | IC50 (MCF7) [µM] | IC50 (HeLa) [µM] | IC50 (ACHN) [µM] | Activity [1] | IC50 (MT4; mt4) [µM] | IC50 (MT4; Homo sapiens, MT4, 96 h) [µM] | IC50 (SF-268) [µM] | IC50 (XF498) [µM] | IC50 (MRC5) [µM] |
| --- | --- | --- | --- | --- | --- | --- | --- | --- | --- | --- | --- | --- | --- |
| O=C1C2=C(C(=O)c3ncccc31)C1(CS2)NC(=O)N(c2ccc([N+](=O)[O-])cc2)C1=O (racemic) | – | 0.25 | 0.001 | 0.002 | 0.35 | 0.1 | 0.1 | – | – | 0.008 | 1.52 | 1.03 | – |
| CCCCc1ccc(N2C(=O)NC3(CSC4=C3C(=O)c3ncccc3C4=O)C2=O)cc1 (racemic) | – | 0.05 | 0.15 | 0.19 | 0.07 | 0.09 | 0.05 | – | – | 0.2 | 0.4 | 0.95 | – |
| CCCCCc1ccc(N2C(=O)NC3(CSC4=C3C(=O)c3ncccc3C4=O)C2=O)cc1 (racemic) | – | 0.25 | 0.25 | 0.15 | 0.25 | 0.2 | 0.25 | – | – | 0.19 | 0.52 | 0.83 | – |
| CN(C)c1ccc(N2C(=O)NC3(CSC4=C3C(=O)c3ncccc3C4=O)C2=O)cc1 (racemic) | – | 0.02 | 0.001 | 0.001 | 0.01 | 0.01 | 0.09 | Dose-dependent effect | – | 0.015 | 0.95 | 0.8 | 1 |
| O=C1C2=C(C(=O)c3ncccc31)C1(CS2)NC(=O)N(c2ccc(N3CCOCC3)cc2)C1=O (racemic) | – | 0.75 | 0.6 | 0.65 | 0.75 | 0.2 | 0.14 | – | – | 0.8 | 1.98 | 1.7 | – |
| CC(C)(C)c1ccc(N2C(=O)NC3(CSC4=C3C(=O)c3ncccc3C4=O)C2=O)cc1 (racemic) | – | 0.15 | 0.2 | 0.2 | 0.13 | 0.1 | 0.15 | – | – | 0.2 | 0.5 | 0.85 | – |
| COc1cc([C@@H]2c3cc4c(cc3[C@@H](O[C@@H]3O[C@@H]5CO[C@@H](C)O[C@H]5[C@H](O)[C@H]3O)[C@H]3COC(=O)[C@H]23)OCO4)cc(OC)c1O [ETOPOSIDE] | – | 2.5 | 1.2 | 0.1 | 1 | 3 | 2.15 | – | – | 1.25 | 3.25 | 3.45 | 3.9 |
| Cc1ccc(N2C(=O)NC3(CSC4=C3C(=O)c3ncccc3C4=O)C2=O)cc1 (racemic) | – | 0.001 | 0.02 | 0.02 | 0.002 | 0.002 | 0.012 | – | – | 0.027 | 0.66 | 1.35 | – |
| CCc1ccc(N2C(=O)NC3(CSC4=C3C(=O)c3ncccc3C4=O)C2=O)cc1 (racemic) | – | 0.001 | 0.01 | 0.01 | 0.05 | 0.005 | 0.005 | – | – | 0.001 | 0.45 | 1.2 | – |
| COc1ccc(N2C(=O)NC3(CSC4=C3C(=O)c3ncccc3C4=O)C2=O)cc1 (racemic) | – | 0.002 | 0.05 | 0.01 | 0.05 | 0.001 | 0.05 | – | – | 0.07 | 0.65 | 0.65 | – |
| CCN(CC)c1ccc(N2C(=O)NC3(CSC4=C3C(=O)c3ncccc3C4=O)C2=O)cc1 (racemic) | – | 0.05 | 0.02 | 0.009 | 0.03 | 0.05 | 0.02 | – | – | 0.008 | 0.96 | 0.73 | – |

More lines, main results first:

| IC50 (HT-29; ht-29) [µM] | IC50 (HT-29; Homo sapiens, HT-29, 96 h) [µM] | IC50 (CCRF-CEM) [µM] | IC50 (CCRF-SB) [µM] | IC50 (MCF7) [µM] | IC50 (HeLa) [µM] | IC50 (ACHN) [µM] | Activity [1] | Compound | IC50 (MT4; mt4) [µM] | IC50 (MT4; Homo sapiens, MT4, 96 h) [µM] | IC50 (SF-268) [µM] | IC50 (XF498) [µM] | IC50 (MRC5) [µM] |
| --- | --- | --- | --- | --- | --- | --- | --- | --- | --- | --- | --- | --- | --- |
| 0.18 | – | – | – | – | – | – | – | O=C1NC(=O)C2(CSC3=C2C(=O)c2ncccc2C3=O)N1 (stereo in doubt; (-)-2) | 0.12 | – | – | – | – |
| – | 0.19 | – | – | – | – | – | – | O=C1NC(=O)C2(CSC3=C2C(=O)c2ncccc2C3=O)N1 (single isomer, unassigned; (+)) | – | 0.13 | – | – | – |
| – | 1.01 | 0.002 | 0.002 | 0.55 | 0.61 | 0.65 | – | O=C1NN(c2ccc([N+](=O)[O-])cc2)C(=O)C2(CSC3=C2C(=O)c2ncccc2C3=O)N1 (racemic) | – | 0.005 | 3.55 | 4.8 | – |
| – | – | 0.45 | 0.048 | 1.25 | 0.98 | 1.05 | – | O=C1NNC(=O)C2(CSC3=C2C(=O)c2ncccc2C3=O)N1 (racemic) | – | – | 4.82 | 5 | – |
| – | 0.55 | 0.09 | 0.039 | 0.15 | 0.21 | 0.94 | – | O=C1NN(c2ccccc2)C(=O)C2(CSC3=C2C(=O)c2ncccc2C3=O)N1 (racemic) | – | 0.15 | 2.2 | 4.55 | – |
| – | 0.65 | 0.035 | 0.035 | 0.23 | 0.15 | 0.43 | – | COc1ccc(N2NC(=O)NC3(CSC4=C3C(=O)c3ncccc3C4=O)C2=O)cc1 (racemic) | – | 0.08 | 2.85 | 3.8 | – |
| – | 0.002 | 0.01 | 0.03 | 0.001 | 0.003 | 0.021 | – | O=C1C2=C(C(=O)c3ncccc31)C1(CS2)NC(=O)N(c2ccccc2)C1=O (racemic) | – | 0.025 | 1.7 | 1.51 | – |
| – | 0.2 | 0.07 | 0.037 | 0.41 | 0.21 | 0.5 | – | Cc1ccc(N2NC(=O)NC3(CSC4=C3C(=O)c3ncccc3C4=O)C2=O)cc1 (racemic) | – | 0.1 | 2.1 | 3.8 | – |
| – | 0.22 | 0.05 | 0.051 | 0.11 | 0.15 | 0.36 | – | O=C1NN(c2ccc(Cl)cc2)C(=O)C2(CSC3=C2C(=O)c2ncccc2C3=O)N1 (racemic) | – | 0.15 | 2 | 2.5 | – |
| – | 0.002 | 0.01 | 0.01 | 0.004 | 0.002 | 0.004 | Dose-dependent effect | O=C1C2=C(C(=O)c3ncccc31)C1(CS2)NC(=O)N(c2ccc(Cl)cc2)C1=O (racemic) | – | 0.01 | 0.58 | 0.59 | 0.8 |
| – | – | 0.12 | 0.15 | 0.12 | 0.15 | 0.08 | – | O=C1NC(=O)C2(CSC3=C2C(=O)c2ncccc2C3=O)N1 (racemic) | – | – | 3.1 | 3.12 | – |
| – | 1.58 | – | – | – | – | – | – | O=C1NNC(=O)C2(CSC3=C2C(=O)c2ncccc2C3=O)N1 (stereo in doubt; (+)-3) | – | 0.55 | – | – | – |
| – | 0.002 | 0.002 | 0.001 | 0.01 | 0.01 | 0.08 | – | O=C1C2=C(C(=O)c3ncccc31)C1(CS2)NC(=O)N(c2ccncc2)C1=O (racemic) | – | 0.003 | 1.1 | 1.12 | – |
| 1.6 | – | – | – | – | – | – | – | O=C1NNC(=O)C2(CSC3=C2C(=O)c2ncccc2C3=O)N1 (single isomer, unassigned; (-)) | 0.5 | – | – | – | – |
